What was measured:
[1] = system: cytokine production by OVA stimulated splenocytes; assay: Mouse splenocyte cytokine assay; type: cell-based; conditions: for inhibiting TH2 cytokine production compared with dexamethasone (in words): IL-5, IL-13, 10 nM (Figure 9)
Procedure, shortened: (§1)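 Female Balb-C mice (6–8 weeks) were immunized s.c. weekly for four weeks with 25 µg OVA adsorbed to 1 mg alum in 200 µl PBS. Splenocytes were strained and resuspended at 1.3×10^6 cells/mL in RPMI-1640, then given test material in DMSO plus OVA. Replicate control wells held DMSO or DMSO+OVA. Supernatant cytokines were read by sandwich ELISA at 450 nm against standards in each replicate assay. Viability was checked by trypan blue count.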

IL-5 production = IL-5 production by OVA stimulated mouse splenocytes; type: cell-based; conditions: pure compounds or fractions
Procedure, shortened: as §1

CCCCCC[C@H]1C(=O)O[C@H](C)[C@H](NC(=O)c2cccc(NC=O)c2O)C(=O)O[C@@H](C)[C@@H]1OC(=O)c1ccccc1 [compound 7]
inhibiting TH2 cytokine production compared with dexamethasone (in words) [1]: as effective as dexamethasone

C[C@@H]1OC(=O)[C@@H](NC(=O)c2cccc(NC=O)c2O)[C@@H](C)OC(=O)[C@H](Cc2ccccc2)[C@H]1O [compound 10]
suppression of IL-5 production (in words) (IL-5 production): low micromolar
suppression of cytokine production by OVA stimulated splenocytes (in words) [1]: low micromolar

CC(C)C(=O)O[C@H]1[C@H](C)OC(=O)[C@@H](NC(=O)c2cccc(NC=O)c2O)[C@@H](C)OC(=O)[C@@H]1Cc1ccccc1 [compound 2]
inhibiting TH2 cytokine production compared with dexamethasone (in words) [1]: as effective as dexamethasone
